Assay [1] relates to Mycolicibacterium smegmatis. As to the kind of experiment: Antimycobacterial activity against Mycobacterium smegmatis atR40 assessed as decrease in drug resistance development at 100 ug/disc after 2 to 3 days by paper disc method. In kind it is functional, organism-based. The procedure, abridged: (§1)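 Drug-resistant M. smegmatis mc2 155 mutants, isolated on M290 agar with 3.5-4× MIC of compound and resistance re-confirmed, grown in Middlebrook 7H9 (OADC, 0.1% Tween-80, 0.4% glycerol) to OD600 1.2. Diluted 1:9:10 culture:water:M290 and poured as top layer on M290 agar. Impregnated paper discs applied; 37 °C for 2–3 days. Halos measured to nearest 1 mm; triplicates, mean ± SD versus control strain.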

The subject of assay [2] is Mycolicibacterium smegmatis. Briefly: Antimycobacterial activity against Mycobacterium smegmatis atR2 assessed as decrease in drug resistance development at 100 ug/disc after 2 to 3 days by paper disc method. In kind it is functional, organism-based. The procedure, abridged:
(§2)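 Mutant M. smegmatis strains were grown in Middlebrook 7H9/OADC/Tween/glycerol to OD600 1.2. Cultures were diluted 1:9:10 (culture:water:M290) and overlaid on M290 agar. Commercial or impregnated paper discs were applied and plates incubated 2–3 days at 37 °C. Inhibition halos were measured to 1 mm, run in triplicate, mean ± SD.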

Assay [3] has as its system Mycolicibacterium smegmatis. As to the kind of experiment: Antimycobacterial activity against Mycobacterium smegmatis atR11 assessed as decrease in drug resistance development at 100 ug/disc after 2 to 3 days by paper disc method. Type of assay: functional, organism-based. The procedure, abridged: as §2
Assay [4] deals with Mycolicibacterium smegmatis. Briefly: Antimycobacterial activity against Mycobacterium smegmatis atR14 assessed as decrease in drug resistance development at 100 ug/disc after 2 to 3 days by paper disc method. In kind it is functional, organism-based. The procedure, abridged: as §2
In assay [5] the test system is Mycolicibacterium smegmatis. As to the kind of experiment: Antimycobacterial activity against Mycobacterium smegmatis atR37 assessed as decrease in drug resistance development at 100 ug/disc after 2 to 3 days by paper disc method. In kind it is functional, organism-based. The procedure, abridged:
as §1

In assay [6] the test system is Mycolicibacterium smegmatis. Briefly: Antimycobacterial activity against Mycobacterium smegmatis atR10 assessed as decrease in drug resistance development at 100 ug/disc after 2 to 3 days by paper disc method. Type of assay: functional, organism-based. Put shortly: as §2
Assay [7] deals with Mycolicibacterium smegmatis. Briefly: Antimycobacterial activity against Mycobacterium smegmatis atR1 assessed as decrease in drug resistance development at 100 ug/disc after 2 to 3 days by paper disc method. In kind it is functional, organism-based. The procedure, abridged: as §2
The subject of assay [8] is Mycolicibacterium smegmatis. Briefly: Antimycobacterial activity against Mycobacterium smegmatis atR8 assessed as decrease in drug resistance development at 100 ug/disc after 2 to 3 days by paper disc method. Type of assay: functional, organism-based. Put shortly: as §1
Assay [9] has as its system Mycolicibacterium smegmatis. Briefly: Antimycobacterial activity against Mycobacterium smegmatis atR9 assessed as decrease in drug resistance development at 15 ug/disc after 2 to 3 days by paper disc method. Type of assay: functional, organism-based. Put shortly: as §1
In assay [10] the test system is Mycolicibacterium smegmatis. Briefly: Antimycobacterial activity against Mycobacterium smegmatis atR8 assessed as decrease in drug resistance development at 15 ug/disc after 2 to 3 days by paper disc method. Type of assay: functional, organism-based. Put shortly:
as §1

Assay [11] has as its system Mycolicibacterium smegmatis. Briefly: Antimycobacterial activity against Mycobacterium smegmatis atR1 assessed as decrease in drug resistance development at 15 ug/disc after 2 to 3 days by paper disc method. In kind it is functional, organism-based. Put shortly: as §2
Assay [12] relates to Mycolicibacterium smegmatis. Briefly: Antimycobacterial activity against Mycobacterium smegmatis atR2 assessed as decrease in drug resistance development at 15 ug/disc after 2 to 3 days by paper disc method. In kind it is functional, organism-based. The procedure, abridged: as §2
Assay [13] relates to Mycolicibacterium smegmatis. As to the kind of experiment: Antimycobacterial activity against Mycobacterium smegmatis atR11 assessed as decrease in drug resistance development at 15 ug/disc after 2 to 3 days by paper disc method. In kind it is functional, organism-based. Put shortly:
as §2

For assay [14], the system named is Mycolicibacterium smegmatis. As to the kind of experiment: Antimycobacterial activity against Mycobacterium smegmatis atR14 assessed as decrease in drug resistance development at 15 ug/disc after 2 to 3 days by paper disc method. In kind it is functional, organism-based. The procedure, abridged:
as §2

The test system of assay [15] is Mycolicibacterium smegmatis MC2 155. As to the kind of experiment: Inhibition of STPK in Mycobacterium smegmatis MC2 155 expressing aminoglycoside phophotransferase-8 assessed as growth inhibition at 25 nmol/disk after 18 hrs in presence of kanamycin by paper disk method.

Structures are written as SMILES. Active and inactive are the calls of the source. No cut-off for these calls is given here.

In the case of `CO[C@H]1/C=C/O[C@@]2(C)Oc3c(C)c(O)c4c(O)c(c(/C=N/N5CCN(C)CC5)c(O)c4c3C2=O)NC(=O)/C(C)=C\C=C\[C@H](C)[C@H](O)[C@@H](C)[C@@H](O)[C@@H](C)[C@H](OC(C)=O)[C@@H]1C`, the outcome in assay [1] and in assay [5] was Active. Also, the result in assay [2], in [3], in assay [4], in [6], in assay [7] and in assay [8] was inactive.
Turning to `CC[C@H]1OC(=O)[C@H](C)[C@@H](O[C@H]2C[C@@](C)(OC)[C@@H](O)[C@H](C)O2)[C@H](C)[C@@H](O[C@@H]2O[C@H](C)C[C@H](N(C)C)[C@H]2O)[C@](C)(O)C[C@@H](C)C(=O)[C@H](C)[C@@H](O)[C@]1(C)O`, the result in assay [9], in assay [10], in assay [11], in assay [12], in [13] and in assay [14] was inactive.
Consider `CC(C)Sc1cnc2nnc(-n3ccnc3)nn12`, for which, in assay [15], the inhibition zone (IZ) stood at 13.8 mm.

These data come from ChEMBL document CHEMBL4359813, “Synthesis and antimycobacterial activity of imidazo[1,2-b][1,2,4,5]tetrazines” (2019).
